# Hits are enriched below; roughly 2.2% of the tested compounds scored in any of these assays.
# hK5 inh – human KLK5 protease inhibitors, primary screen, biochemical, 1536-well; recombinant hK5, fluorogenic AMC substrate cleavage; inhibition, % at 5 µM; actives 0.59% (n = 210,000); Kallikrein-5 (Homo sapiens), Q9Y337; AID 873, 2007;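 active means inhibition of 40% or more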;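 further: 0% = enzyme controls without compound and 100% = no-enzyme blanks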
# Target sequence (Q9Y337 67-293 limits assumed): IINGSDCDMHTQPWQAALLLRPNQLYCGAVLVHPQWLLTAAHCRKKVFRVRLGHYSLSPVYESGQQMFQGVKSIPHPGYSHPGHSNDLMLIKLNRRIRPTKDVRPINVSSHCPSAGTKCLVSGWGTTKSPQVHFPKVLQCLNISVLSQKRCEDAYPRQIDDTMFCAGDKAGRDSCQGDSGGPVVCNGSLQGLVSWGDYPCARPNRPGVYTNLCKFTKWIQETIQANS
# FXIIa inh 1536 – human FXIIa protease inhibitors, primary screen, biochemical, 1536-well; Coagulation factor XII (Homo sapiens), P00748; purified FXIIa, Boc-QGR-AMC fluorogenic substrate, 2 h; inhibition, % at 5 µM; actives 0.3% (n = 220,000); AID 800, 2007; in the data active means inhibition above about 40%;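 further: 0% = enzyme with no compound and 100% = blank without enzyme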
# Wee1 degr inh – Wee1 degradation inhibitors, primary screen, cell-based, HeLa, Wee1K328M-luciferase, luminescence; actives 1.2% (n = 220,000); HeLa Luc-Wee1K328M stability; 100% = proteasome inhibitor MG132 effect; Wee1-like protein kinase (Homo sapiens), P30291; reporter increase, % at 5 µM;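 active means activation above the mean of all tested compounds plus 3 SD, set per screening run, cut at about 8.8% in these data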;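 further: cells exposed to compound for 20 h before luminescence read; 0% = DMSO alone and 100% = MG132 at 30 µM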
# FXIa inh – human FXIa protease inhibitors, primary screen, biochemical, 1536-well | Coagulation factor XI (Homo sapiens), P03951 | purified FXIa, Boc-Glu-Ala-Arg-AMC fluorogenic substrate | inhibition, % at 5 µM | actives 0.14% (n = 220,000);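 active means inhibition of at least 40%; inactive means inhibition below 40%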;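 further: fluorescence of freed AMC excited at 355 nm; 0% = enzyme without compound and 100% = no enzyme blank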
# thrombin 1536 – human alpha-thrombin inhibitors, primary screen, counter-screen for coagulation protease inhibitor project, biochemical, 1536-well, fluorogenic AMC substrate | Prothrombin (Homo sapiens), P00734 | Boc-VPR-AMC fluorogenic substrate cleavage | inhibition, % at 5 µM | actives 0.26% (n = 220,000) | AID 1046, 2008;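 active means inhibition at or above 40%; inactive means inhibition below 40%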;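 further: 0% = enzyme with no compound and 100% = wells without enzyme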
#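 Assay system: human alpha-thrombin enzyme. Reagent: Boc-VPR-AMC substrate, 15 µM final. Compound dosing: one concentration per compound, 5 µM, with 0.2% DMSO. Incubation: room-temperature reaction. Technique: AMC fluorescence, 355/460 nm. Measure: % inhibition relative to enzyme controls and enzyme-free blanks.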
# The depositor's hits bear a star; / = no result given.
SMILES,hK5 inh,FXIIa inh 1536,Wee1 degr inh,FXIa inh,thrombin 1536
O=C(N/N=C/c1cccc([N+](=O)[O-])c1)C1COc2ccccc2O1 (stereo not given),-14.0,8.6,5.2,11.5,4.0
O=C(CCc1ccc(O)cc1)N/N=C/c1coc2ccccc2c1=O,0.4,7.7,-1.2,1.9,58.3*
O=C(NN=C1C2CC3CC1CC(Cl)(C3)C2)c1ccccn1,3.0,12.1,9.7*,3.4,-6.1
COc1ccc(/C=C2\C(=O)c3ccccc3OC2c2ccccc2)cc1 (stereo not given),7.1,18.2,10.4*,6.2,5.7
CC1(C)CC(=O)c2c(Cc3ccccc3)n[nH]c2C1,50.3*,19.3,2.2,-0.9,13.7
Oc1cccc(NC(=S)N=Nc2c(O)[nH]c3ccccc23)c1,78.4*,24.0,-1.1,21.3,15.7
CCNC(=S)NCc1ccc2c(c1)OCO2,-6.2,9.8,-1.3,5.1,-16.7
Cc1ccc(-c2ccc(OCC(=O)N3CCOCC3)cc2)cc1,5.3,-10.8,2.3,-4.4,-1.6
Cc1ccc(C(=O)O)cc1S(=O)(=O)N1CCC(C(=O)O)CC1,-4.6,11.6,-1.6,1.8,-0.1
O=C(Nc1ccc(CN2CCS(=O)(=O)CC2)cc1)c1ccc(F)cc1,2.1,6.8,9.7*,3.3,-0.1
C/C=C/c1cc(CN2CCN(c3ccc(OC)cc3)CC2)c(O)c(OC)c1,0.5,17.3,-0.6,-0.8,2.2
CN(C)S(=O)(=O)Oc1ccsc1C(=O)Nc1ccc(Cl)c(Cl)c1,3.4,42.0*,0.7,13.0,-1.6
CCCCN1C(=O)NC(NC(=O)C2CC2)(C(F)(F)F)C1=O (stereo not given),-2.1,8.0,5.5,-0.5,-0.1
O=C(NNC(=O)C1CC1c1ccccc1)c1cccc([N+](=O)[O-])c1 (stereo not given),-7.5,13.0,10.8*,4.9,-0.5
O=S(=O)(NC1CCCCC1)c1ccc(N2CCOCC2)nc1,-5.4,6.0,-1.3,-2.5,-3.1
Nc1nc(-c2ccc(Cl)cc2)nc(-c2ccc(Cl)cc2)n1,-2.9,3.9,2.8,-0.1,-5.1
COc1cc(OC)cc(C(=O)N[C@H](C(=O)OCC(=O)Nc2sccc2C#N)C(C)C)c1,-5.0,5.5,-1.3,5.9,-3.6
O=C(CCn1c(=O)oc2ccccc21)NCCN1CCc2ccccc2C1,-12.9,-2.9,-1.7,-8.8,-8.3
CC(C)(C)NC(=O)C(Cc1ccccc1)NS(=O)(=O)c1ccc2c(c1)CCC(=O)N2 (stereo not given),-7.9,-9.7,2.5,-6.9,-1.6
CC1(C)N([O-])C2=C(CCCC2)[N+]1=O,7.0,7.4,-1.1,-5.9,8.0
COc1ccc(NC(=O)c2noc3c2CCC3)cc1,-5.6,8.2,1.3,-3.2,-6.2
Cc1c(N2C(=O)c3ccccc3C2=O)c(=O)n(-c2ccccc2)n1C,-21.1,8.1,-3.3,-3.1,-0.6
O=C(Nc1cccnc1)NC1CCCCC1,-13.0,1.3,-2.2,-7.3,1.1
FC(F)(F)c1cc(N2CCN(Cc3ccccc3)CC2)c2ccccc2n1,0.0,1.7,10.2*,2.7,1.5
CN(CC(=O)Nc1ccc(C#N)cc1)Cc1ccc(Cl)cc1Cl,52.4*,23.4,0.7,-1.7,25.0
SMILES,hK5 inh,FXIIa inh 1536,Wee1 degr inh,FXIa inh,thrombin 1536
CC(=O)Nc1ccc(N(C(=O)c2ccco2)C(C(=O)NC2CCCC2)c2ccc(N3CCOCC3)cc2)cc1 (stereo not given),-6.2,0.4,1.9,-2.8,-6.6
N#C/C(=C\c1ccc(Cl)cc1)c1n[nH]c(Cn2cncn2)n1,-18.1,11.8,0.1,-5.5,-5.2
Cc1ccc(CNC(=O)CCc2nnc(Cc3ccc(-c4ccccc4)cc3)o2)o1,-0.9,6.9,6.1,-3.5,-11.9
COc1ccc(OC)c(S(=O)(=O)N2CCC(C(=O)Nc3ccccc3)CC2)c1,-1.4,4.1,-0.4,0.5,0.5
CCCc1nc2c(=O)[nH]c3ccccc3c2o1,44.3*,16.0,-1.2,5.1,18.1
Cc1ccc(CN2CCSc3ccc(C(=O)N4CCN(c5ncccn5)CC4)cc32)cc1,-44.9,14.1,-0.2,2.6,0.4
Cc1cccc2cc(-c3ccccc3)c(-c3ccccc3)c[n+]12,-7.2,10.5,-4.1,8.4,-2.6
CCCNC(=O)Nc1nc2ccccc2s1,-1.3,9.2,9.2*,-0.6,1.9
Cc1onc(-c2c(F)cccc2Cl)c1C(=O)O/N=C(\N)c1ccc([N+](=O)[O-])o1,-1.7,5.3,-2.6,1.0,-6.0
c1ccc(-c2noc(-c3cccc4ccccc34)n2)nc1,-17.9,6.5,9.1*,4.1,4.2
COc1cccc(-c2cc(C(=O)N3CCN(c4ncccn4)CC3)c3ccccc3n2)c1,0.7,-3.9,5.4,1.4,-3.1
COc1ccc([N+](=O)[O-])cc1NC(=O)CC1SC(=Nc2cccc(C)c2C)N(/N=C/c2cccc(OC)c2OC)C1=O (stereo not given),-3.4,22.4,-1.8,102.2*,20.7
CN1C(=O)/C(=C2\SC(=S)N(C(CCC(=O)O)C(=O)O)C2=O)c2ccccc21 (stereo not given),63.9*,11.0,0.5,12.9,104.0*
COc1ccc2c(=O)cc(-c3ccccc3F)oc2c1,-10.6,3.1,9.4*,0.3,-14.7
CN(CC(=O)Nc1ccc(N2CCOCC2)cc1)C(=O)CC(c1ccccc1)c1ccccc1,-4.4,7.5,10.1*,0.3,1.0
Clc1ccc(C2CSc3c4ncnc-4ncn32)cc1 (stereo not given),46.0*,35.5,4.1,18.5,7.5
Nc1nnc(SCCCC(=O)c2ccccc2)s1,16.9,-2.0,-1.1,-10.9,45.7*
O=C1OCC2=C1C(c1ccccc1)CC(=O)N2c1ccc(F)cc1 (stereo not given),/,7.7,3.9,0.4,-2.2
O=C(Nc1ccc(Cl)cc1)Nc1ccccc1C(=O)NCc1ccco1,51.1*,30.9,-1.3,103.8*,5.1
CC1Cc2ccccc2N1C(=O)CSc1nn2c(=O)c(C(C)(C)C)nnc2s1 (stereo not given),-1.8,/,10.4*,-4.2,-10.4
Cc1ccccc1-c1noc(-c2ccc(Cl)cc2)n1,-8.8,-0.2,-2.4,-4.2,4.1
O=C(O)CC(CC(=O)Nc1ccc(N2CCOCC2)cc1)c1ccccc1 (stereo not given),2.0,4.7,-0.7,0.8,-3.7
O=C(NC1=NCCS1)c1cccc(OC(F)F)c1,-3.4,5.2,10.7*,-6.8,4.8
O=C1/C(=C/N(C(=O)c2ccco2)c2ccc(Cl)cc2)Sc2ccccc21,-5.6,5.8,9.4*,4.8,-6.7
CS(=O)(=O)N(CC(=O)Nc1ccc2c(c1)OCCO2)Cc1ccc(Cl)cc1,48.1*,10.5,1.0,4.0,29.3
Cc1ccc(CNC(=O)Nc2cccs2)cc1,-20.2,7.1,9.1*,-0.8,-2.5
O=C(Nc1ccccc1C(=O)NCc1ccco1)c1ccccc1,-7.9,3.6,-3.2,4.9,1.6

# Assay outcomes deposited in PubChem by several laboratories.
